UPR CHOP act – activators of apoptotic arm of unfolded protein response (CHOP); CHO-CHOP luciferase reporter, UPR activation, luminescence; percent of tunicamycin response over DMSO baseline; activation, % at 10 µM; actives 0.34% (n = 330,000);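 active = at 10 µM dose, activation of 40% or more, normalized to positive control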;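 note: 100% = tunicamycin at 10 µg/mL and 0% = DMSO alone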
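measured by = luciferase luminescence | assay system = CHO-CHOP cells, stable luciferase reporter of PERK-eIF2a-CHOP signalling | amount = 500 reporter cells seeded per well | timing = 6 h compound exposure at 37 °C after overnight seeding | controls = positive tunicamycin 10 µg/mL, negative DMSO alone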
GRIN3A LBD mod – modulators (binders) of human NR3A ligand-binding domain. NR3A LBD differential scanning fluorimetry, Tm shift; 0% = protein alone, 100% = glycine-bound protein. Tm shift relative to glycine control, % at 25 µM. actives 2.5% (n = 340,000). AID 1259313;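 active = melting temperature shift of at least 10% of the positive control shift, at one fixed dose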
XBP1 UPR activ – activators of adaptive arm of unfolded protein response (XBP1); CHO-XBP1 luciferase reporter, IRE1-XBP1 UPR activation, luminescence; percent of tunicamycin response, DMSO as zero; activation, % at 20 µM; actives 0.33% (n = 330,000);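 active = versus positive control, 20 µM dose yields 30% or more activation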;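 note: 100% = tunicamycin at 10 µg/mL and 0% = DMSO only wells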
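Assay system: IRE1-XBP1 luciferase reporter CHO line. Input: 1000 cells/well. Buffer or medium: F12 with 10% serum. Doses: 20 µM, 1% DMSO. Times: overnight seeding at 37 °C, 6 h compound treatment at 37 °C. Technique: Steady-Glo luciferase glow luminescence, 10 min after reagent addition.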
MPTP block – blocks calcium-induced mitochondrial swelling; isolated mouse mitochondria, Ca2+ swelling absorbance, 30 min; inhibition, % at 10 µM; actives 1.4% (n = 360,000);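 active = inhibition of 50% or more, scaled per plate between neutral and stimulator controls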;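 note: 0% = DMSO wells given calcium and 100% = 1 mM EGTA wells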
CHOP inhibitor – inhibitors of CHOP induction in ER stress response; inhibition, % at 10 µM; actives 3.8% (n = 220,000); CHO-K1 CHOP-promoter luciferase, tunicamycin-induced, 15-18 h;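 active = compounds that reduced the stress-induced luciferase reporter signal by more than about 70% of percent inhibition, limit read from the data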;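 note: 0% = tunicamycin plus vehicle and 100% = wells without tunicamycin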
aDG glyco up – increases alpha dystroglycan glycosylation | Pro5-aDG cells, alpha-DG glycosylation AlphaScreen (IIH6); 0% Pro5, 100% B10-LARGE cell signal | activation, % at 10 µM | actives 0.22% (n = 360,000) | AID 624168;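 active = activation of at least 8% versus controls, or a plate z-score of at least 8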;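 note: Pro5 are CHO cells carrying HIG-tagged alpha-DG that lacks glycosylation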
* hit, by the source's call; x = not tested or not shown. An excerpt weighted towards active compounds, which were near 5.6% of everything screened.

SMILES	UPR CHOP act	GRIN3A LBD mod	XBP1 UPR activ	MPTP block	CHOP inhibitor	aDG glyco up
NNc1nc(-c2ccccc2Cl)nc2ccccc12	1.8	-3.8	-4.4	0.1	x	0.0
Cc1ccc(S(=O)(=O)N2CCC(C(=O)OCCOc3cccc(C)c3)CC2)cc1	-1.1	20.2*	-1.8	2.7	x	-0.2
CSc1ccc(CN2CCC2(C)C(=O)NC2CCN(Cc3ccccc3)CC2)cc1 (stereo not given)	x	x	x	1.4	x	0.1
CCc1ccccc1S(=O)(=O)Cc1ccc(C(=O)NCc2ccc3c(c2)OCO3)o1	0.4	-1.0	-2.0	0.4	87.2*	-0.1
Cc1ccc(N(CC(=O)NCC2CCCO2)C(=O)CCC(=O)Nc2nccs2)cc1 (stereo not given)	-0.1	-0.2	0.4	1.3	x	0.1
CC(Sc1nnc(-c2ccc(OC(F)F)cc2)n1N)C(=O)NCC1CCCO1 (stereo not given)	-1.7	-1.9	-2.5	-0.2	x	-0.1
O=C1c2ccccc2/C(=C\c2ccc3[nH]ccc3c2)N1c1ccccc1	4.3	-0.8	13.6	0.9	x	0.5
O=[N+]([O-])c1nn(-c2ccc3c(c2)OCCO3)n(O)c1=Nc1ccccc1	-6.7	-6.5	-3.0	-1.1	87.6*	-0.3
CSc1ccc(/C=N/NC(=O)c2cc(O)cc(O)c2)cc1	2.1	13.1*	3.0	7.4	-12.5	-0.4
CCOC(=O)c1c(-c2ccccc2)csc1NC(=S)NC	-1.7	-7.1	3.3	9.3	92.6*	-0.6
O=C(N/N=C/c1cccnc1)c1ccc(NC(=O)c2ccc(Cl)cc2)cc1	0.1	14.2*	-1.7	-1.3	x	-0.1
Cc1nc(N2CCCCC2)c(C#N)c(C)c1[N+](=O)[O-]	-0.4	0.6	6.3	-2.1	73.6*	0.1
Cc1ccccc1-n1c(-c2ccc(Cl)cc2)cnc1SCC(=O)NC1CCS(=O)(=O)C1 (stereo not given)	-1.3	-0.7	-5.3	1.2	29.3	0.1
Cn1c(=O)n(CCOc2ccccc2Cl)c2ccccc21	0.7	-6.0	1.2	1.9	-19.9	0.2
c1ccc(Nc2nc(-c3cccs3)cs2)nc1	5.1	-1.3	-2.7	-3.3	23.6	1.0
CCOC(=O)c1sc2nc3c(SCCC(=O)O)cc(C(=O)c4cc(OC)ccc4O)cn3c(=O)c2c1C	x	-2.1	x	13.1	102.0*	-0.4
CN(C(=O)COC(=O)c1ccccc1SCC(=O)N1CCCC1)C1CCS(=O)(=O)C1 (stereo not given)	10.0	-0.3	-1.5	0.1	x	0.0
CC(=O)c1ccc(S(=O)(=O)NCC(=O)N2CCN(C/C=C/c3ccccc3)CC2)cc1	-0.8	1.4	0.1	0.1	x	1.4
CC(C)CC1(C)NC(=O)NC1=O (stereo not given)	-2.7	10.8*	0.2	-1.2	26.2	0.0
Cc1ccc(C(=O)OCC(=O)Nc2ccc(N(C)C)cc2)cc1NC(=O)c1ccco1	-2.0	14.6*	-2.8	-1.2	5.9	-0.3
CCOC(=O)N1CCN(c2ccc(S(=O)(=O)N3CCC(C)CC3)cc2[N+](=O)[O-])CC1	-0.6	0.2	-3.3	-0.2	x	0.2
COc1ccc(S(=O)(=O)N2CCN(Cc3ccccc3)CC2)cc1	1.5	11.2*	-1.9	-2.0	31.2	-0.2
CC(C)c1ccc(N(C(=O)c2ccco2)C(C(=O)NC2CCCC2)c2ccncc2)cc1 (stereo not given)	5.8	-1.2	0.2	-1.9	x	0.0
COc1cc(C#N)ccc1OCC(=O)Nc1cccc(S(=O)(=O)N(C)c2ccccc2)c1	x	x	x	0.6	x	0.1
CCn1c(=S)sc2c(=O)n(CC(=O)Nc3ccc(Cl)cc3)c(C)nc21	0.9	15.1*	-4.1	8.9	x	0.1
SMILES	UPR CHOP act	GRIN3A LBD mod	XBP1 UPR activ	MPTP block	CHOP inhibitor	aDG glyco up
CCCN(CCO)C1CCN(CCc2ccccc2)CC1	0.4	0.2	-2.4	-0.3	x	-0.1
COC(=O)c1ccc(/C=N/NC(=O)c2ccc3nc[nH]c3c2)cc1	0.2	10.9*	-2.4	0.7	x	-0.1
C/C(=N\OCc1ccc(C#N)cc1)c1ccccc1	4.6	-1.9	-0.1	1.0	10.6	0.1
O=C(NCCC(=O)N1CCNC1=O)OCc1ccccc1	1.3	13.7*	-0.7	-1.5	11.0	-0.2
O=C(CSc1nc(-c2ccccc2)cc(C(F)(F)F)n1)NCc1ccco1	-1.0	0.3	-1.9	0.4	11.7	0.0
Cc1cccc(C)c1NC(=O)CN(C)C(=O)c1ccc(OCc2ccccc2)cc1	x	x	x	0.5	x	0.0
CC1Cc2ccccc2N1c1ncnc2c1nnn2Cc1ccccc1 (stereo not given)	-1.4	0.7	-0.7	-0.3	73.0*	0.2
O=C(N/N=C/c1c[nH]c2ccccc12)c1cccc(O)c1	1.8	25.7*	-4.8	0.6	x	0.0
Cc1ccc(/C=N/N(C)C2=NS(=O)(=O)c3ccccc32)o1	-0.7	x	-0.9	x	-4.7	x
CC(C)(C)C(=O)CSc1nc(N)cc(=O)[nH]1	-0.4	1.7	-0.6	0.9	6.8	-0.1
Cc1ccc(C(C)C)c(OCc2ccc(C(=O)N/N=C/c3cccc(O)c3O)cc2)c1	x	23.9*	x	5.8	106.6*	-0.4
Cc1cccc2c(N)c3c(nc12)N(C)CC3	-1.4	16.4*	1.7	2.0	x	0.5
O=C(OCCN=C1NS(=O)(=O)c2ccccc21)C1CC(=O)N(c2ccc(Cl)cc2)C1 (stereo not given)	1.6	24.0*	-3.8	-0.7	-13.3	0.1
CCN=C1SC(C(=O)Nc2cc(Cl)cc(Cl)c2)CC(=O)N1CC (stereo not given)	-0.1	-2.0	1.1	0.0	74.6*	0.4
CCCCCCCCCCCCCC(=O)NO	x	-0.1	x	2.5	x	0.2
CCN(CC)S(=O)(=O)c1cccc(C(=O)N/N=C/c2cc(OC)c(O)c(OC)c2)c1	-0.3	2.9	-0.6	-1.1	-6.9	-0.3
COc1ccc(C(=O)/C=C2\Sc3ccccc3N2C)cc1	3.5	6.1	2.7	-1.6	-4.1	0.7
Cc1ccc(NC(C)C(=O)N/N=C/c2c[nH]c3ccccc23)cc1 (stereo not given)	-0.7	-5.5	-2.1	4.5	28.4	-0.2
CCOC(=O)c1c(-c2cccs2)csc1NC(=O)CN1CC(C)OC(C)C1 (stereo not given)	-4.8	1.0	1.9	-1.8	84.5*	-0.1
O=S(=O)(c1cccc(C(F)(F)F)c1)c1ccc(O)cn1	1.2	11.0*	-2.7	3.3	x	-0.2
O=C(c1ccc(Cl)cc1[N+](=O)[O-])N(Cc1ccccc1)Cc1ccccc1	-1.4	x	0.0	x	73.3*	x
Cc1cc(OCC(=O)N[C@@H](Cc2ccccc2)c2nc3ccccc3[nH]2)ccc1Cl	2.9	-1.4	3.5	6.4	72.0*	-0.1
Cc1cccc(/C=N/NC(=O)c2ccc(NC(=O)c3cccc(Cl)c3)cc2)n1	0.9	14.9*	18.8	0.0	x	-0.1
CN1CCC2(CC1)N=C(c1ccc(F)cc1)C(=S)N2C(=O)c1ccc(C(C)(C)C)cc1	4.1	2.4	1.3	-0.1	80.9*	0.5
CSCCC(NS(=O)(=O)c1ccc(Cl)cc1)C(=O)OCc1c(Cl)cccc1Cl (stereo not given)	-2.3	-14.4	-0.1	-6.7	85.9*	0.0
CCOc1ccc2nc(NC(=O)NC3CCCCC3)sc2c1	2.6	18.0*	1.3	4.5	27.1	1.2
